Only some compounds are listed: those with a hit (about 1.5% of all), similar ones and a draw of the others.
CCR6 antagonist = blocks CCL20-driven beta-arrestin recruitment at human CCR6. CHO-K1 CCR6 PathHunter beta-arrestin, luminescence, CCL20-stimulated. inhibition, % at 20 µM. 340,000 compounds, 0.49% hits. AID 493098;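 active = compounds whose inhibition of the agonist-driven luminescence signal at 20 µM reaches about 50%, limit read from the data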;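 note: cells stimulated with CCL20 at 14 nM final; plate controls were DMSO with CCL20 for no effect and DMSO without agonist for full effect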
Target sequence (P51684 whole entry, looked up): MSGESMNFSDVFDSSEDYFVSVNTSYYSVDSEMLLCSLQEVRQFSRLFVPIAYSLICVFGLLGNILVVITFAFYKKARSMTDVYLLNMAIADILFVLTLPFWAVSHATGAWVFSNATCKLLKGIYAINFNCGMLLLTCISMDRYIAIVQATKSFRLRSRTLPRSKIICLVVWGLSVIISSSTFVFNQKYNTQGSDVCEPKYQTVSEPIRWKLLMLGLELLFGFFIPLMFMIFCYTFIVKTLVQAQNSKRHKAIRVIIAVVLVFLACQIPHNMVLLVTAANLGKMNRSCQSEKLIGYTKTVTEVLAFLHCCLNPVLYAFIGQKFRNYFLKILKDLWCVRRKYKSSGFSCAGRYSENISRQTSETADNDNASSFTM
APJ antag = APJ receptor antagonism; CHO-K1 APJ beta-arrestin complementation, luminescence; inhibition, % at 20 µM; 330,000 compounds, 0.32% hits; AID 2521;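 active = inhibition above about 40% at 20 µM, limit read from the data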;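 note: cells challenged with 10 nM apelin-13 agonist together with compound; plate controls were apelin-13 plus DMSO wells for no effect and DMSO wells lacking apelin-13 for full effect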
EBI2 antag = antagonists of human EBI2 receptor; P32249; EBI2 beta-arrestin recruitment, luminescence, 7a,25-OHC stimulated; inhibition, % at 5 µM; 360,000 compounds, 0.81% hits; AID 651636; in the data active = inhibition above about 38%;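 note: enzyme fragment complementation signal reports receptor beta-arrestin coupling in cells; 0% = agonist plus DMSO wells and 100% = wells without agonist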
Target sequence (P32249 whole entry, looked up, the tested form may be a part): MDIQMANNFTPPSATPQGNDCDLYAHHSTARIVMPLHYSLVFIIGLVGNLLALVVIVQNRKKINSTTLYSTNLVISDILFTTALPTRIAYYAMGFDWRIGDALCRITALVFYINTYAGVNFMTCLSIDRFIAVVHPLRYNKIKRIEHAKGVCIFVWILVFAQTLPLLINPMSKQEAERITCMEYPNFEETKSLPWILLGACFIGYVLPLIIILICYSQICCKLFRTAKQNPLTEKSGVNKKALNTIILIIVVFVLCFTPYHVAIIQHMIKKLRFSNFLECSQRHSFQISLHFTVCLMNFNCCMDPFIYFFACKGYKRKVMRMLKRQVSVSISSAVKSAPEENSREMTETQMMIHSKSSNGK
CXCR6 block = inhibitors of human CXCR6 receptor; 360,000 compounds, 0.36% hits; AID 602244; O00574; inhibition, % at 20 µM; CHO-K1 PathHunter CXCR6 beta-arrestin, luminescence; in the data active = inhibition above about 34%, passing the limit was not always enough;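 note: antagonist mode with CXCL16 agonist at 10 nM final; 0% = 10 nM CXCL16 with DMSO and 100% = unstimulated wells without agonist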
APJ ag = APJ receptor agonism; P35414; 330,000 compounds, 0.11% hits; AID 2520; activation, % at 20 µM; CHO-K1 APJ PathHunter beta-arrestin, luminescence; 0% DMSO wells, 100% apelin;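 active = activation more than six SD over the plate average, tested at 20 µM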;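 note: 0% = DMSO alone and 100% = apelin-13 at 10 nM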
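Test system – PathHunter CHO-K1 APJ (AGTRL-1) beta-arrestin reporter cells · Input – 1000 cells/well · Compound – single test compound dose, 20 µM final, 1% DMSO · Times – compound stimulation 90 min at 25 °C, detection 60 min · Technique – beta-gal luminescence · Read-out basis – APJ–arrestin association signal · Control set – negative DMSO alone, positive Apelin-13 at 10 nM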
CXCR6 confirm = CXCR6 antagonism confirmation, single concentration; CHO-K1 CXCR6 PathHunter beta-arrestin, luminescence; shares compounds with CXCR6 block; inhibition, % at 20 µM; 700 compounds, 65% hits;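 active = mean inhibition over four retests above 40%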;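 note: receptor stimulated with 10 nM CXCL16 agonist; beta-galactosidase fragment complementation upon beta-arrestin recruitment to receptor; plate controls were CXCL16 plus DMSO for no effect and DMSO without CXCL16 for full effect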
EBI2 conf = confirmation of human EBI2 receptor antagonists | shares compounds with EBI2 antag | EBI2 beta-arrestin luminescence, 7a,25-OHC antagonism | inhibition, % at 5 µM | 2,400 compounds, 29% hits;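 active = inhibition of at least 50%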
EBI2 agonist = activates EBI2, counter-screen for EBI2 antagonists; shares compounds with EBI2 antag; EBI2-expressing cells, agonist mode, luminescence, 60 min; 0% vehicle, 100% 7α,25-dihydroxycholesterol control; activation, % at 5 µM; 2,400 tested, under 10 active; AID 652000;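 active = activation of at least 50%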
bGal cs = counter-screen for EBI2 antagonists: E. coli beta-galactosidase inhibition; shares compounds with EBI2 antag; purified beta-galactosidase, luminescent Galacton Star, 15 min; inhibition, % at 5 µM; 2,400 compounds, 1% hits; AID 652176;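 active = replicate-average signal at least 3 plate SD below neutral wells, shown as high inhibition, flagging enzyme-inhibiting false positives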;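 note: 0% = DMSO wells with enzyme and 100% = wells lacking enzyme; higher means stronger loss of beta-gal luminescence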
An asterisk follows results filed as active; . = no result given.

SMILES | CCR6 antagonist | APJ antag | EBI2 antag | CXCR6 block | APJ ag | EBI2 conf | EBI2 agonist | bGal cs | others
NNC(=S)Nc1ccc(C(F)(F)F)cc1Cl | 31 | -12 | -1 | 47* | 1 | . | . | . | CXCR6 confirm=7
Cc1cccn2c(=O)c3cc(C(=O)NC4CCCC4)c(=N)n(Cc4ccc(F)cc4)c3nc12 | 11 | 14 | 22 | 11 | -2 | . | . | .
COc1cc2ccccc2cc1C(=O)Nc1ccc(N2CCN(C)CC2)cc1 | 13 | 1 | 3 | 0 | 3 | . | . | .
CN1CCS/C1=C\C=C1/SC(=S)N(CC(=O)O)C1=O | 32 | . | 11 | 21 | . | . | . | .
N#Cc1nc(COc2ccccc2)oc1N1CCN(Cc2ccccc2)CC1 | 14 | 8 | 37 | 7 | 0 | . | . | .
CC(C)(C)OC(=O)N1CCN(c2ccc(CNC(=O)c3ccc(Cl)cc3)cc2)CC1 | -1 | -8 | 59* | -2 | -3 | 15 | 2 | 4
Cc1noc(C)c1NC(=O)Nc1cccc2c1O[C@H](CN(C)S(=O)(=O)c1cn(C)cn1)[C@@H](C)CN([C@H](C)CO)C2=O | 11 | -6 | -2 | 45* | 1 | . | . | . | CXCR6 confirm=3
C[C@@H]1CN([C@@H](C)CO)C(=O)CCCn2nncc2CO[C@@H]1CN(C)S(=O)(=O)c1cccc(F)c1 | . | . | 64* | 4 | . | 32 | -1 | -14
COCCCn1c(SCC(=O)N2CCCC2=O)nc2ccccc2c1=O | . | . | -3 | 4 | . | . | . | .
CCOc1cccc(NC(=O)c2ccc(S(=O)(=O)N(C)C)cc2)c1 | 12 | 2 | 46* | -5 | -1 | 33 | -1 | -11
c1ccc2c(C(c3nnnn3-c3ccc4c(c3)OCCO4)N3CCCC3)ccnc2c1 (stereo unspecified) | . | . | -3 | -2 | . | . | . | .
CN(C)S(=O)(=O)c1ccc2c(c1)C(=O)c1cc(S(=O)(=O)N(C)C)ccc1CC2 | 14 | -5 | 12 | 2 | 1 | . | . | .
O=[N+]([O-])c1ccc(-c2cnc(SC(c3ccccc3)c3ccccc3)[nH]2)cc1 | 27 | -2 | 49* | 22 | -2 | 38 | 0 | 6
O=C(NC(=S)Nc1ccccc1O)c1cncc(Br)c1 | 66* | 28 | 5 | 47* | -6 | . | . | . | CXCR6 confirm=48*
O=C(/C=C/c1ccccc1)OCN1C(=O)c2ccccc2C1=O | 0 | 14 | 18 | 7 | 0 | . | . | .
Cc1cc(C)c2cc(C(=O)N3CCN(c4ncccc4C(F)(F)F)CC3)[nH]c2c1 | 2 | 2 | 77* | -6 | -4 | 46 | 0 | -9
O=C(NCCNC(=O)Oc1cccc2ccccc12)Oc1cccc2ccccc12 | -11 | . | -21 | -8 | . | . | . | .
CCC(=O)Nc1ccc(S(=O)(=O)NC[C@H]2O[C@@H](n3cc(C)c(=O)[nH]c3=O)C[C@@H]2O)cc1 | . | . | -3 | 0 | . | . | . | .
O=C1c2ccccc2C(c2nc3ccccc3[nH]2)N1Cc1ccco1 (stereo unspecified) | . | . | 1 | 0 | . | . | . | .
C/C(=N\NC(=O)c1cc(-c2cccs2)nc2ccccc12)c1ccccn1 | 29 | 39 | 66* | 45* | -8 | 48 | -3 | -10 | CXCR6 confirm=44*
CCN(c1ccccc1)S(=O)(=O)c1ccc(NC(=O)c2nc(S(C)(=O)=O)ncc2Cl)cc1 | 96* | 20 | 9 | 81* | 9 | . | . | . | CXCR6 confirm=68*
O=[N+]([O-])c1ccc(N/N=C/c2sc(N3CCOCC3)nc2-c2ccccc2)c(S(=O)(=O)Nc2ccc(Cl)cc2)c1 | 83* | . | 51* | 52* | . | 30 | -1 | 13 | CXCR6 confirm=62*
Cc1ccc(NC(=O)CNC(=O)CN2C(=O)c3ccccc3C2=O)cc1 | . | . | -2 | 4 | . | . | . | .
CCC(CC)C(=O)N(C)c1c(C)nc2c(OCc3ccc(Cl)cc3Cl)cccn12 | . | . | 47* | 51* | . | 46 | -1 | 8 | CXCR6 confirm=24
Cc1cc(C)cc(NC(=O)C(NCC2CCCO2)c2ccccc2)c1 (stereo unspecified) | 8 | -15 | 5 | 60* | -3 | . | . | . | CXCR6 confirm=10
SMILES | CCR6 antagonist | APJ antag | EBI2 antag | CXCR6 block | APJ ag | EBI2 conf | EBI2 agonist | bGal cs | others
C=CCn1c(N)c(C(=O)OC(C)CC)c2nc3ccccc3nc21 (stereo unspecified) | 19 | . | 8 | 12 | . | . | . | .
CCCCC(=O)NC(=S)Nc1ccccc1C(=O)Nc1ccccc1 | 54* | 27 | 15 | 51* | -5 | . | . | . | CXCR6 confirm=54*
CCOC(=O)N1CCN(C(=O)COc2ccccc2Cl)CC1 | -5 | 33 | 8 | -10 | -15 | . | . | .
CCOc1ccc(C(=O)N/N=C/c2cccc3cccnc23)cc1 | . | 25 | 2 | 56* | -3 | . | . | . | CXCR6 confirm=64*
COc1ccc(OCC(=O)N2CCN(S(=O)(=O)c3ccc(Cl)s3)CC2)cc1 | 6 | 6 | 87* | -17 | -3 | 79* | 1 | 2
O=C(c1cc(-c2cccs2)on1)N1CCN(C(c2ccccc2)c2ccccc2)CC1 | 15 | 21 | 88* | 10 | -4 | 84* | -1 | -9
COc1cccc(/C=C/C(=O)N2CCN(c3ccccn3)CC2)c1 | 8 | 0 | 75* | 1 | -7 | 48 | -1 | -13
CCC(C)c1ccccc1N1CC(C(=O)Nc2ccc(S(=O)(=O)N3CCOCC3)cc2)CC1=O (stereo unspecified) | 7 | -9 | -3 | 0 | 1 | . | . | .
CC(C)COC(=O)C(C#N)c1nc2ccccc2nc1N1CCN(Cc2ccccc2)CC1 (stereo unspecified) | 25 | 4 | 46* | 16 | 5 | 33 | 0 | 7
COc1ccc(NC(=O)N2CCC(C(=O)c3ccc(F)cc3)CC2)cc1 | 0 | 0 | 53* | 0 | 9 | 36 | -1 | -9
CCCSc1cc(NCCOC(C)=O)c([N+](=O)[O-])c2nonc12 | 17 | 22 | 8 | 6 | -4 | . | . | .
C(=C\c1ccccc1)/CN1CCN(C(c2cccc3ccccc23)c2nnnn2-c2ccc3c(c2)OCCO3)CC1 (stereo unspecified) | . | . | 55* | 6 | . | 22 | 0 | -18
CCC(=O)N1CCC2(CC1)Oc1ccc(Cl)cc1C(=O)C21CC(c2ccccc2)=NO1 (stereo unspecified) | 11 | -3 | 13 | 8 | 4 | . | . | .
O=C(COc1cccnc1[N+](=O)[O-])Nc1ccccc1Sc1ccccc1 | 5 | 4 | 48* | 5 | -2 | 32 | 0 | 7
O=C(c1nc2ccc(Cl)cn2c1CNCC[C@@H]1C[C@@H]2C=C[C@H]1C2)N1CCCCCCC1 | 4 | 9 | 61* | -6 | -4 | 42 | 0 | 2
CCOC(=O)N1CCN(C(=O)/C=C/c2ccc(C(C)(C)C)cc2)CC1 | 11 | -9 | 62* | -4 | -1 | 53* | 1 | 8
Cc1nc(N2CCCCC2C)c2c(C)c(C(=O)Nc3cccc(C(F)(F)F)c3)sc2n1 (stereo unspecified) | 9 | -6 | 76* | -3 | 1 | 19 | 2 | 5

Compound activity deposited in PubChem BioAssay by Sanford-Burnham Center for Chemical Genomics.
